Measured values reported in ChEMBL document CHEMBL1122116, “Antiparasitic agents. 5. Synthesis and anthelmintic activities of novel 2-heteroaromatic-substituted isothiocyanatobenzoxazoles and benzothiazoles” (J Med Chem, 1982).

Key:
Rodentolepis nana = assay: Mouse oral clearance was measured against Hymenolepiasis nana.; format: functional; set-up: concentration or dose not given beside the values
In short: (§1)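 Mice experimentally infected with N. dubius (nematode) or H. nana (tapeworm) received the compound in the diet at 0.2%. Read-out is percent clearance of worms after oral dosing.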

[1] = system: Heligmosomoides polygyrus; assay: Mouse oral clearance was measured against Nematospiroides dubius; format: functional; set-up: concentration or dose not given beside the values; in short: as §1
Ovis aries [2] = assay: Percent reduction in nematode fecal egg count was measured in sheep following 50 mg/kg p.o.; format: functional; conditions: route oral
Ovis aries [3] = assay: Percent reduction in fecal egg count was measured in sheep dosed at 25 mg/kg.; format: functional
Ovis aries [4] = assay: Percent reduction in fecal egg count was measured in sheep dosed at 58 mg/kg.; format: functional
Ovis aries [5] = assay: Percent reduction in fecal egg count was measured in sheep dosed at 100 mg/kg.; format: functional
[6] = system: Heligmosomoides polygyrus; assay: Titration of anthelmintic activity against Nematospiroides dubius in mice at 0.025 concentration of diet.; format: ADME, organism-based; conditions: in vivo, po
In short: (§2)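 Titration in mice experimentally infected with N. dubius, with the compound mixed into the diet at a series of levels. Read-out is nematode clearance.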

[7] = system: Heligmosomoides polygyrus; assay: Titration of anthelmintic activity against Nematospiroides dubius in mice at 0.0125 concentration of diet.; format: ADME, organism-based; conditions: in vivo, po; in short: as §2
[8] = system: Heligmosomoides polygyrus; assay: Titration of anthelmintic activity against Nematospiroides dubius in mice at 0.2 concentration of diet.; format: ADME, organism-based; conditions: in vivo, po; in short: as §2
[9] = system: Heligmosomoides polygyrus; assay: Titration of anthelmintic activity against Nematospiroides dubius in mice at 0.05 concentration of diet.; format: ADME, organism-based; conditions: in vivo, po; in short: as §2
[10] = system: Heligmosomoides polygyrus; assay: Titration of anthelmintic activity against Nematospiroides dubius in mice at 0.1 concentration of diet.; format: ADME, organism-based; conditions: in vivo, po; in short: as §2
Ovis aries [11] = assay: Percent reduction in fecal egg count was measured in sheep dosed at 50 mg/kg.; format: ADME, organism-based; set-up: dose 50 mg/kg; conditions: in vivo
Ovis aries [12] = assay: Percent reduction in fecal egg count was measured in sheep dosed at 44 mg/kg.; format: functional

Structure (SMILES)	Activity (Rodentolepis nana) [%]	Activity [1] [%]	Reduction (Ovis aries [2]) [%]	other results
S=C=Nc1ccc2oc(-c3ccncc3)nc2c1	0	0	40	–
S=C=Nc1ccc2nc(-c3cccnc3)sc2c1.S=C=Nc1ccc2sc(-c3cccnc3)nc2c1	100	99	99	–
S=C=Nc1ccc2oc(-c3cccs3)nc2c1	0	98	–	–
S=C=Nc1ccnc(-c2nc3ccccc3o2)c1	0	0	10	–
S=C=Nc1ccc2oc(-c3ccc(CN4CCOCC4)o3)nc2c1	0	0	–	–
S=C=Nc1ccc2nc(-c3cccnc3)oc2c1.S=C=Nc1ccc2oc(-c3cccnc3)nc2c1	–	–	–	Reduction (Ovis aries [3]): 94%
S=C=Nc1ccc2nc(-c3cccs3)oc2c1	0	0	–	–
S=C=Nc1ccc2[nH]c(-c3ccccn3)nc2c1	100	0	100	–
S=C=Nc1ccc2sc(-c3ccccn3)nc2c1	50	20	–	Reduction (Ovis aries [4]): 36%
Cc1ccc(-c2nc3cc(N=C=S)ccc3o2)o1	66	100	–	Reduction (Ovis aries [5]): 97%
S=C=Nc1ccc2oc(-c3ccco3)nc2c1	0	100	–	Activity [6]: 0%; Reduction (Ovis aries [5]): 97%; Activity [7]: 0%; Activity [8]: 100%; Activity [9]: 39%; Activity [10]: 88%
S=C=Nc1ccc2nc(-c3ccccn3)oc2c1.S=C=Nc1ccc2oc(-c3ccccn3)nc2c1	50	0	35	–
Cc1cc2oc(-c3ccccn3)nc2cc1N=C=S	0	0	90	–
Cc1ccsc1-c1nc2cc(N=C=S)ccc2o1	0	78	–	–
S=C=Nc1ccc2nc(-c3ccccn3)sc2c1	75	0	65	–
Cn1cccc1-c1nc2cc(N=C=S)ccc2o1	25	100	34	Activity [6]: 25%; Activity [7]: 0%; Activity [8]: 100%; Activity [9]: 45%; Activity [10]: 81%
S=C=Nc1ccc2oc(-c3cccnc3)nc2c1	–	–	–	Reduction (Ovis aries [11]): 69%
CN1CCN(c2ccc(-c3nc4cc(N=C=S)ccc4o3)cn2)CC1	0	0	0	–
S=C=Nc1ccc2nc(-c3cnccn3)oc2c1.S=C=Nc1ccc2oc(-c3cnccn3)nc2c1	–	0	93	–
S=C=Nc1cc(Cl)c2oc(-c3cccnc3)nc2c1	0	0	0	–

Structure (SMILES)	Activity (Rodentolepis nana) [%]	Activity [1] [%]	Reduction (Ovis aries [2]) [%]	other results
S=C=Nc1ccc2sc(-c3cccnc3)nc2c1	0	58	–	–
CN1CCN(Cc2ccc(-c3nc4cc(N=C=S)ccc4o3)s2)CC1	0	0	–	–
Cc1cc2nc(-c3cccnc3)oc2cc1N=C=S	0	0	–	Reduction (Ovis aries [12]): 99%
S=C=Nc1cc(Cl)c2oc(-c3cccs3)nc2c1	0	0	–	–
S=C=Nc1ccc2oc(-c3ccc(Cl)nc3)nc2c1	0	0	97	–
S=C=Nc1ccc2nc(-c3ccc(N4CCOCC4)nc3)oc2c1.S=C=Nc1ccc2oc(-c3ccc(N4CCOCC4)nc3)nc2c1	0	0	27	–
S=C=Nc1ccc2nc(-c3cccnc3)oc2c1	0	46	78	–
COc1cc2sc(-c3cccnc3)nc2cc1N=C=S	0	5	40	–
CN(C)c1ccc(-c2nc3cc(N=C=S)ccc3o2)cn1.CN(C)c1ccc(-c2nc3ccc(N=C=S)cc3o2)cn1	0	0	–	–
Cc1ccc(-c2nc3cc(N=C=S)ccc3o2)s1	33	0	–	–
S=C=Nc1ccc2oc(-c3sccc3CN3CCOCC3)nc2c1	0	0	–	–
S=C=Nc1ccc2oc(-c3ccc(CN4CCOCC4)s3)nc2c1	66	0	–	–
Cn1cccc1-c1nc2cc(N=C=S)cc(Cl)c2o1	0	0	–	–
S=C=Nc1ccc2oc(-c3ccccc3)nc2c1	0	60	57	–
S=C=Nc1ccc2sc(-c3cccs3)nc2c1	0	61	57	–
Cc1cc2oc(-c3cccnc3)nc2cc1N=C=S	0	99	–	Reduction (Ovis aries [3]): 0%
S=C=Nc1cc(Cl)c2oc(-c3ccc(Cl)nc3)nc2c1	0	0	–	–
CCN(CC)Cc1ccc(-c2nc3cc(N=C=S)ccc3o2)s1.Cl	0	0	–	–
c1ccc2[nH]c(-c3cscn3)nc2c1 [THIABENDAZOLE]	–	–	–	Activity [6]: 47%; Activity [7]: 40%; Activity [8]: 96%; Activity [10]: 89%
